Square brackets hold non-standard residues; d marks the D form. Peptide text beside a SMILES is read from it. * marks the point of attachment. NHPhenethyl = c1ccc(CCN*)cc1; Nle = CCCC[C@H](N)C(=O)O; PhAc = O=C(Cc1ccccc1)*; βAla = NCCC(=O)O

For test [1], the target named is Gastrin-releasing peptide receptor (Homo sapiens, UniProt P30550). In words: Effective concentration required against gastrin releasing peptide receptor (GRP-R) in CHO cells by using FLIPR assay. Format: functional, cell-based.
Chain of Gastrin-releasing peptide receptor (P30550 whole entry): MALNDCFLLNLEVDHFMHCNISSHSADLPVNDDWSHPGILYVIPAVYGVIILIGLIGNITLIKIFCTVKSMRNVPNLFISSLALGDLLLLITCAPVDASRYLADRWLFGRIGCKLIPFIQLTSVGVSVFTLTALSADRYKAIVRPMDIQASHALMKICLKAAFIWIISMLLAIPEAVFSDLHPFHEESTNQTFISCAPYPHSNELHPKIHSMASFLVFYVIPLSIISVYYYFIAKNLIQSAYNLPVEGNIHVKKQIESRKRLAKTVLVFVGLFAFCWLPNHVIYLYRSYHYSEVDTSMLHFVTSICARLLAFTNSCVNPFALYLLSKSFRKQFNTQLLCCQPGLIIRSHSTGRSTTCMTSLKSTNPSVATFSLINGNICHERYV
The target in test [2] is T1, Bombesin receptor subtype-3 (Homo sapiens, UniProt P32247).
T1 sequence (P32247 whole entry): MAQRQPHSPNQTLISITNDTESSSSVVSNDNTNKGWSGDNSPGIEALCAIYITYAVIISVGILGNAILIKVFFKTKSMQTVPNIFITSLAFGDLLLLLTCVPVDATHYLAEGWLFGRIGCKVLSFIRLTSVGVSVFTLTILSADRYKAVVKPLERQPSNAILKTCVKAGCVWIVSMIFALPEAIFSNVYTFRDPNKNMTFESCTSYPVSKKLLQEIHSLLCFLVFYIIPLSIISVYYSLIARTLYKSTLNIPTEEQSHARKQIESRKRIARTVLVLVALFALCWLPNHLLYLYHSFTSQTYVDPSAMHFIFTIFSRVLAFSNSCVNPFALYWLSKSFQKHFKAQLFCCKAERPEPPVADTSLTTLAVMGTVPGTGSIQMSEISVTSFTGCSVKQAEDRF
In words: Effective concentration required against human bombesin receptor 3 (BRS-3) in CHO cells by using FLIPR assay. Format: functional, cell-based.

The nature of test [3]: Emax.
The target in test [4] is T2, Neuromedin-B receptor (Homo sapiens, UniProt P28336). In words: (§1) Effective concentration required against nueromedin B receptor (NMB-R) in CHO cells by using FLIPR assay. The class given is functional, cell-based. Summed up:
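Intracellular Ca2+ mobilization was read by FLIPR in CHO cells transfected with the human receptor. NMB was the reference for NMB-R and GRP for GRP-R. EC50 values (±SEM) come from independent concentration–response curves, 4 to 30 per compound depending on the series.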

Test [5] concerns the target T2, Neuromedin-B receptor. Described as §1. The class given is functional, cell-based. This is another data set of the same source.

T2 sequence (P28336 whole entry): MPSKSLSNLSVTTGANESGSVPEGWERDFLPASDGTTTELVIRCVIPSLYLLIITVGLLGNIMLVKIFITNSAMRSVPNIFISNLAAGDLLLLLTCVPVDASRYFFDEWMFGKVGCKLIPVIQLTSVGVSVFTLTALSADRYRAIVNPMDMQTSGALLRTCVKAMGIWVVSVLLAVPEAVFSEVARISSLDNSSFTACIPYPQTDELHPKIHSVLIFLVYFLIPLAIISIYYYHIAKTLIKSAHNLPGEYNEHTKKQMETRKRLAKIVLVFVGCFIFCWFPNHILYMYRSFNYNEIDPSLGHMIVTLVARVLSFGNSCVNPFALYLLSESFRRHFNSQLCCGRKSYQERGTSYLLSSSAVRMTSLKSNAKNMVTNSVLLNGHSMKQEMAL

What is called EC50 is the concentration giving half of the maximal effect. Consider `NC(=O)CC[C@H](NC(=O)Cc1ccc(Cl)cc1)C(=O)N[C@@H](Cc1c[nH]c2ccccc12)C(=O)NCCc1ccccc1`, for which the EC50 in test [1] is 12.2 µM; in test [2], 1.4 µM; at Neuromedin-B receptor [4] it was 18.5 µM. In test [3], the Emax stood at 62.
Consider `CCCC[C@H](NC(=O)[C@H](Cc1ccccc1)NC(=O)[C@H](Cc1cnc[nH]1)NC(=O)CCNC(=O)[C@@H](NC(=O)[C@H](C)NC(=O)[C@H](Cc1c[nH]c2ccccc12)NC(=O)[C@H](CCC(N)=O)NC(=O)[C@H](N)Cc1ccc(O)cc1)C(C)C)C(N)=O` (H-[dY]QWAV[βAla]HF[Nle]-NH2), for which the values for the EC50 (in test [2]; on Neuromedin-B receptor [5]) were 0.151 µM and 0.31 µM, respectively.
Take `NC(=O)CC[C@H](NC(=O)Cc1ccccc1)C(=O)N[C@@H](Cc1c[nH]c2ccccc12)C(=O)NCCc1ccccc1` (PhAc-Gln-Trp-NHPhenethyl): the EC50 amounted to 19.1 µM in test [1], 1.2 µM in test [2] and 15 µM at Neuromedin-B receptor [4]. In test [3], this molecule yielded an Emax of 38.

For the origin of these results see ChEMBL document CHEMBL1145035, “Design of selective peptidomimetic agonists for the human orphan receptor BRS-3” (J Med Chem, 2003).
